Measurements as given in publication PMC7241432 (ACS infectious diseases, 2019).
Converted amounts (≈) assume the structure as drawn. Where two headings read alike, the source gives them in different places.

Columns and labels:
[1] = system: luxAB (luciferase) containing strain of Mtb H37Rv; type: cell-based, Mycobacterium tuberculosis; details: hypoxic conditions, control
BlaC = biological target: T1, BlaC (Mycobacterium tuberculosis, UniProt P9WKD3); type: biochemical; details: 100 μM compound, 1 μM BlaC, 10 min
T1 sequence (P9WKD3 35-307): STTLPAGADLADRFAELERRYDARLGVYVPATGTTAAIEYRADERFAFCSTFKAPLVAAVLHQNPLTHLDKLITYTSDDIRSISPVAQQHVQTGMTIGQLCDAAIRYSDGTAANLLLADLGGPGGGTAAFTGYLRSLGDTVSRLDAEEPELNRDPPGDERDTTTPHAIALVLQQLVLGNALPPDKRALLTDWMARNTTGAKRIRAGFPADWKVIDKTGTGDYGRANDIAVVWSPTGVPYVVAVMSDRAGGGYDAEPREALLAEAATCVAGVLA

[2] = Stability / PYR release in cell-free medium; type: physicochemical
Procedure, shortened: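 PYR measured colorimetrically: cell-free medium (R or nitrite-containing NR medium) mixed 1:1 with 0.01 M ferric nitrate in 0.1 N sulfuric acid and shaken 5–10 min at room temperature. Fe3+–PYR complex read by absorbance at 600 nm. Concentration taken from a linear sodium-PYR standard curve. Free PYR followed over 24 h (R medium) and 48 h (NR medium).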

[3] = system: methicillin-sensitive S. aureus; assay: Antimicrobial spectrum MIC90, MSSA; type: cell-based; details: Staphylococcus aureus, 24 h
Mtb strain H37Rv = assay: microbe, parasite or virus in culture; type: cell-based, Mycobacterium tuberculosis; details: for MBC: Mycobacterium tuberculosis, H37RV
Mtb [4] = type: cell-based, Mycobacterium tuberculosis
Mtb [5] = details: 14-day exposure of hypoxic Mtb, plus clavulanate; cited from earlier work

CO[C@H]1/C=C/O[C@@]2(C)Oc3c(C)c(O)c4c(O)c(c(/C=N/N5CCN(C)CC5)c(O)c4c3C2=O)NC(=O)/C(C)=C\C=C\[C@H](C)[C@H](O)[C@@H](C)[C@@H](O)[C@@H](C)[C@H](OC(C)=O)[C@@H]1C [rifampicin]
activity in LORA [1]: lost activity

CC(=O)OCC1=C(C(=O)O)N2C(=O)[C@@H](NC(=O)Cc3cccs3)[C@H]2SC1 [cephalothin]
UV-visible absorption spectrum after incubation with BlaC (BlaC): did not change

O=C(O)CSc1cccc[n+]1[O-] [Compound 10, 2-(carboxymethylthio)pyridine-N-oxide]
PYR release in cell-free medium ([2]; Fe3+-PYR complex, absorbance at 600 nm): not released

[O-][n+]1ccccc1S [PYR, pyrithione]
MIC90 [3]: 25 µM (≈ 3.18 µg/mL)
potency relative to cephalosporin 1a (Mtb strain H37Rv): equipotent on a molar basis
MBC (Mtb strain H37Rv; read-out: MBC NR CARA): 1.25 µM (≈ 0.159 µg/mL)
MBC (Mtb strain H37Rv; read-out: MBC NR CARA + 25 μM Clav): 1.25 µM
MBC (Mtb strain H37Rv; read-out: MBC R CARA): 1.25 µM (≈ 0.159 µg/mL)
MBC (Mtb strain H37Rv; read-out: MBC R CARA + 25 μM Clav): 1.25 µM
stability of free PYR in the medium used for NR conditions ([2]; NR medium): largely disappeared over 48 h
stability of free PYR in the medium used for R conditions ([2]; R medium): at least 24 h
reduction of CFU of R Mtb (Mtb [4]): > 5 orders of magnitude
time to reduce CFU of R Mtb by >5 orders of magnitude (Mtb [4]): ≤ 24 h

C[C@@H](O)[C@H]1C(=O)N2C(C(=O)O)=C(S[C@@H]3CN[C@H](C(=O)N(C)C)C3)[C@H](C)[C@H]12 [meropenem]
reduction in colony-forming units (CFUs) (Mtb [5]): ca. 1 order of magnitude
